CAL PDZ FP-1: blocks peptide binding to human CAL PDZ domain | 330,000 compounds, 0.02% hits | inhibition, % at 20 µM | purified CAL PDZ, TMR-peptide fluorescence polarization, 1 h | Q9HD26;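 active = highest replicate inhibition of at least 40%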;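 also: plate controls were DMSO neutral control wells for no effect and unlabeled competitor peptide control wells for full effect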
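System: tagged CAL PDZ domain. Schedule: 1 h room-temperature incubation prior to read. Signal: fluorescence polarization (mP). Measure: percent inhibition from loss of millipolarization.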
ARNT TACC3 PPI: disrupts binding between human ARNT and TACC3 | inhibition, % at 9.99 µM | 390,000 compounds, 0.66% hits | AlphaScreen His-ARNT PAS-B/GST-TACC3 binding, luminescence; TACC3 fragment carries E629A point mutation | Q9Y6A5;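 active = mean inhibition of replicates at least 50% and at least half of replicates each reaching 50%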;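 also: 0% = complete ARNT plus TACC3 wells and 100% = ARNT alone without TACC3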
CAL PDZ FP-2: CAL PDZ (human) peptide binding inhibition. Q9HD26. purified CAL PDZ, TMR-peptide fluorescence polarization, 1 h. inhibition, % at 24.9 µM. 300,000 compounds, 0.92% hits;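 active = mean inhibition of at least 30% with at least half of replicates also reaching 30%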;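 also: 0% = DMSO neutral control and 100% = excess unlabeled competitor peptide PRC23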
Numbers without * were called inactive. Shown are actives, neighbours in structure and some others; about 1.2% of the full set was active somewhere.

`CCCn1c(SCC(=O)Nc2cc(Cl)ccc2OC)n[nH]c1=O` gave CAL PDZ FP-1 0, ARNT TACC3 PPI -7 and CAL PDZ FP-2 -2.
O=C(CCNC(=O)c1ccc(Br)cc1)Nc1cccc(S(=O)(=O)N2CCCC2)c1 was read as CAL PDZ FP-1 -4, ARNT TACC3 PPI 4 and CAL PDZ FP-2 -3.
`C[C@@H]1CCCCO[C@@H](CN(C)C(=O)CCCN(C)C)[C@@H](C)CN([C@@H](C)CO)C(=O)c2cc(NC(=O)c3ccccc3)ccc2O1` gave ARNT TACC3 PPI -10.
`CNC(=O)C[C@H]1CC[C@@H]2[C@H](COc3ccc(NC(=O)NC4CCCC4)cc3C(=O)N2C)O1` gave ARNT TACC3 PPI -15.
For COc1ccc(C(=O)CSc2nnc(CNC(=O)c3ccccc3)o2)cc1 the results were CAL PDZ FP-1 0, ARNT TACC3 PPI -8 and CAL PDZ FP-2 52*.
For COc1cccc(NC(=O)CSc2ccc3nnc(-c4ccccn4)n3n2)c1 the results were CAL PDZ FP-1 -1, ARNT TACC3 PPI 42 and CAL PDZ FP-2 3.
Screening O=C(N/N=C/c1c[nH]c2ccccc12)c1sc2ccccc2c1Cl returned CAL PDZ FP-1 1, ARNT TACC3 PPI 42 and CAL PDZ FP-2 -2.
For CN(C)CC(=O)N1[C@H](CO)[C@@H](c2ccc(C#CC3CC3)cc2)[C@@H]1C#N the results were ARNT TACC3 PPI 5.
C[C@H]1CN([C@@H](C)CO)S(=O)(=O)c2ccc(-c3ccccc3F)cc2O[C@H]1CN(C)Cc1cncnc1 was read as ARNT TACC3 PPI -1.
Screening O=C(NN=Cc1ccccc1O)C(O)c1ccccc1 (stereo not drawn) returned CAL PDZ FP-1 -2, ARNT TACC3 PPI 43* and CAL PDZ FP-2 -2.
Screening Clc1ccccc1/C=N/Nc1cc(N2CCOCC2)ncn1 returned CAL PDZ FP-1 0, ARNT TACC3 PPI -2 and CAL PDZ FP-2 -1.
`O=C(O)COc1ccccc1/C=C1\SC(=S)N(/N=C/c2ccccc2O)C1=O` gave CAL PDZ FP-1 -2, ARNT TACC3 PPI 70* and CAL PDZ FP-2 -2.
Screening Cc1ccccc1NC(=O)c1nc2nccc(C)n2n1 returned CAL PDZ FP-1 -1, ARNT TACC3 PPI -2 and CAL PDZ FP-2 2.
`CO[C@@H]1CN(C)C(=O)c2cc(NC(=O)c3cc(C)on3)ccc2OC[C@H](C)NC[C@H]1C` gave ARNT TACC3 PPI -7.
For Cc1ccc(S(=O)(=O)Nc2ccc3c(c2)C(=O)N([C@H](C)CO)C[C@@H](C)[C@H](CN(C)CC2CCCCC2)OCCCC[C@@H](C)O3)cc1 the results were ARNT TACC3 PPI 7.
`CO[C@H]1CN(C)C(=O)c2ccc(NS(C)(=O)=O)cc2OC[C@@H](C)NC[C@H]1C` gave ARNT TACC3 PPI -9.
CN1CCN(C(=O)C[C@H]2CC[C@H](NC(=O)Nc3ccccc3F)[C@@H](CO)O2)CC1 was read as ARNT TACC3 PPI 4.
Screening S=c1[nH]nc(-c2ccccn2)n1/N=C/c1ccccc1 returned CAL PDZ FP-1 0 and ARNT TACC3 PPI 57*.
`COc1ccc(C(=O)Nc2nnc(C3=COCCO3)o2)cc1` gave CAL PDZ FP-1 -2, ARNT TACC3 PPI 58* and CAL PDZ FP-2 -2.
`COc1ccc(N(CC(=O)NCc2ccc(C)cc2)S(=O)(=O)c2c(C)[nH]c(=O)[nH]c2=O)cc1` gave CAL PDZ FP-1 -2, ARNT TACC3 PPI 1 and CAL PDZ FP-2 -2.
NC(=O)/C(=C\c1ccncc1)c1cccc2ccccc12 was read as CAL PDZ FP-1 -1, ARNT TACC3 PPI -7 and CAL PDZ FP-2 74*.
`CC(=O)C1=NOC(CNC(=O)c2c(-c3ccccc3Cl)noc2C)C1` (stereo not drawn) gave CAL PDZ FP-1 -1, ARNT TACC3 PPI -4 and CAL PDZ FP-2 45*.
Screening CCCNC(=O)c1cc(-c2ccc(Br)cc2)on1 returned CAL PDZ FP-1 -2, ARNT TACC3 PPI 1 and CAL PDZ FP-2 33*.
Screening CC(=O)NC(Cc1cccc(C)c1)C(=O)NC1CCN(S(=O)(=O)c2ccccc2)CC1 (stereo not drawn) returned CAL PDZ FP-1 -1, ARNT TACC3 PPI 0 and CAL PDZ FP-2 49*.
`Cc1c(C)n(Cc2ccc(F)cc2)c2ccc(C(=O)NCCN3CCOCC3)cc12` gave CAL PDZ FP-1 1, ARNT TACC3 PPI -6 and CAL PDZ FP-2 90*.
Screening O=C(Cc1c(C(=O)O)[nH]c2ccccc12)NCCN1CCN(c2cccc(Cl)c2)CC1 returned CAL PDZ FP-1 0, ARNT TACC3 PPI 1 and CAL PDZ FP-2 62*.
`COc1ccc(S(=O)(=O)Nc2ccc3c(c2)C(=O)N([C@H](C)CO)C[C@H](C)[C@H](CN(C)C(=O)NC2CCCCC2)O3)cc1` gave ARNT TACC3 PPI -5.
CC(C)NC(=O)Nc1ccc2c(c1)C(=O)N([C@H](C)CO)C[C@@H](C)[C@@H](CN(C)C(=O)Nc1ccc3c(c1)OCO3)O2 was read as ARNT TACC3 PPI -7.
COc1ccc(C)cc1NC(=O)CSc1ccc(-c2sc(C)nc2C)nn1 was read as CAL PDZ FP-1 -2, ARNT TACC3 PPI -4 and CAL PDZ FP-2 1.
Screening CCOC(=O)c1cc([N+](=O)[O-])sc1N returned CAL PDZ FP-1 -1, ARNT TACC3 PPI -1 and CAL PDZ FP-2 62*.
For CCn1c(SCC(=O)Nc2cc(NC(C)=O)ccc2OC)nnc1-c1ccccn1 the results were CAL PDZ FP-1 -1, ARNT TACC3 PPI 50* and CAL PDZ FP-2 -3.
COc1ccc(NC(=O)N(C)C[C@@H]2Oc3ccc(NC(=O)Nc4ccc5c(c4)OCO5)cc3CC(=O)N([C@H](C)CO)C[C@H]2C)cc1 was read as ARNT TACC3 PPI 2.
`CC(C)(C)[S@@](=O)N1Cc2cc(C(=O)N3CCCCC3)nc(-c3cccc(-c4ccccc4F)c3)c2[C@H]1CCO` gave ARNT TACC3 PPI 9.
CCN(C[C@H]1N[C@H](CO)[C@H]1c1ccc(-c2cccc(F)c2)cc1)C(=O)COC was read as ARNT TACC3 PPI -16.
`O=C1CSC(c2ccccc2[N+](=O)[O-])N1CCc1ccccc1` (stereo not drawn) gave CAL PDZ FP-1 0, ARNT TACC3 PPI 4 and CAL PDZ FP-2 70*.
For Cc1ccc([N+](=O)[O-])c(OCCN2CCc3ccccc3C2)c1 the results were CAL PDZ FP-1 -1, ARNT TACC3 PPI 9 and CAL PDZ FP-2 -1.
`C/C(=N\Nc1nc2ccccc2s1)c1ccc(Br)s1` gave CAL PDZ FP-1 -1 and CAL PDZ FP-2 -1.
Screening CN1C(=O)c2cc(NC(=O)C3CCCCC3)ccc2OC[C@@H]2O[C@@H](CC(=O)NCc3ccccc3F)CC[C@H]21 returned ARNT TACC3 PPI -6.
`O=C(C[C@@H]1C[C@@H]2c3cc(NC(=O)Cc4ccncc4)ccc3O[C@@H]2[C@H](CO)O1)NCC1CC1` gave ARNT TACC3 PPI -3.
`CC(C)C[C@H](NC(=O)N1CCN(c2ccccc2)CC1)C(=O)O` gave CAL PDZ FP-1 -2, ARNT TACC3 PPI -2 and CAL PDZ FP-2 7.

Screening results as filed in PubChem.
